# Assay outcomes deposited in PubChem by Broad Institute.
# DYRK1A inh: rat Dyrk1A kinase inhibitors, primary screen, biochemical, single point, plate reader; ADP-Glo luminescence, NFATc1 peptide; inhibition, % at 12.5 µM; AID 504441, 2011; hit rate 0.43% among 310,000; Dual specificity tyrosine-phosphorylation-regulated kinase 1A (Rattus norvegicus), Q63470; in the data active means inhibition above about 50%;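 further: plate controls were vehicle with enzyme for no effect and no enzyme for full effect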
# Rtt109 Vps75: inhibitors of C. albicans Rtt109/Vps75 HAT, primary screen, biochemical, ThioGlo CoA-SH fluorescence, plate reader; hit rate 0.16% among 330,000; inhibition, % at 34.9 µM; purified Rtt109/Vps75, 4 h;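 active means inhibition of at least 50% in every replicate; inconclusive means best replicate reaches 50% inhibition but some replicates fall short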
# CAL PDZ FP-1: CAL PDZ peptide-binding inhibitors, primary screen, biochemical, fluorescence polarization, Cer-tagged CAL PDZ, HTS; purified CAL PDZ, TMR-peptide fluorescence polarization, 1 h; inhibition, % at 20 µM; hit rate 0.02% among 330,000; AID 504414, 2011;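 active means highest replicate inhibition of at least 40%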;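 further: plate controls were DMSO neutral control wells for no effect and unlabeled competitor peptide control wells for full effect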
#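 Material: tagged CAL PDZ protein CerCALP, purified; buffer or medium: sodium phosphate/NaCl buffer pH 7.4 with TCEP, IgG, Thesit; also added: fluorescent TMR peptide probe; schedule: 1 h incubation at room temperature before polarization reading; technique: fluorescence polarization from S- and P-plane intensities, G-factor corrected; control set: unlabelled peptide and DMSO controls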
# CDK5 inh: inhibitors of human CDK5/p35 kinase, primary screen, biochemical, single concentration | inhibition, % at 10 µM | hit rate 0.01% among 330,000 | Recombinant CDK5/p35, ADP-Glo luminescence, 60 min;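 active means highest replicate inhibition of at least 50% and at least 75% of replicates reaching 50%; inconclusive means only one of the two criteria met; inactive means both criteria failed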;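 further: plate controls were DMSO neutral control for no effect and GW8510 at 10 µM for full effect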
# dFosB activator: activators of delta FosB homodimer, primary screen, biochemical, fluorescence polarization, TAMRA-CDK5 oligo, single point; AID 493131, 2011; activation, % at 25 µM; purified delta FosB; percent of positive-control signal above neutral wells; hit rate 0.99% among 340,000;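 active means mean activation above about 17%, with every replicate also reaching it, limit read from the data, passing the limit was not always enough; inconclusive means only one of the two conditions met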
# Target sequence (P13346 whole entry, looked up): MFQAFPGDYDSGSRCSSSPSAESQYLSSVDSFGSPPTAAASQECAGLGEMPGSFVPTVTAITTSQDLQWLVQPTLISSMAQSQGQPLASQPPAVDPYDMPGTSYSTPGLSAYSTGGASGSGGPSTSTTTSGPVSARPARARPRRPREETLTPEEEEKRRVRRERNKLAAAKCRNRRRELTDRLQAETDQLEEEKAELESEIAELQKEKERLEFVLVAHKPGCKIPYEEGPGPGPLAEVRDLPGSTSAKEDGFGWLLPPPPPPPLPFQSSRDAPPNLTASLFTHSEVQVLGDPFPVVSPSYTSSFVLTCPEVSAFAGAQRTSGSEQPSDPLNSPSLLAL
# CAL PDZ FP-2: untagged CAL PDZ binding inhibitors, primary screen, biochemical, fluorescence polarization, HTS. Golgi-associated PDZ and coiled-coil motif-containing protein (Homo sapiens), Q9HD26. purified CAL PDZ, TMR-peptide fluorescence polarization, 1 h. inhibition, % at 24.9 µM. hit rate 0.92% among 300,000;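 active means mean inhibition of at least 30% with at least half of replicates also reaching 30%; inconclusive means no clear call, values can overlap the other calls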;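 further: 0% = DMSO neutral control and 100% = excess unlabeled competitor peptide PRC23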
# Numbers without * were called inactive; ? = inconclusive; nt = not tested or not shown; + = active, no number; ! = not active in a repeat. Most compounds without a hit are left out; they make up all but 2.2% or so of the library.
SMILES,DYRK1A inh,Rtt109 Vps75,CAL PDZ FP-1,CDK5 inh,dFosB activator,CAL PDZ FP-2
C/C(=N\O)c1ccc2c(c1)OCCO2,3,-2,-1,-1,-9,nt
CCN(CC)C(=S)SCC(=O)c1ccccc1,-6,-4,0,-1,4,-6
COc1ccc(NS(=O)(=O)c2cc(NC(=O)Cn3cnc4c3c(=O)n(C)c(=O)n4C)ccc2C)cc1,0,38,-6,1,-1,20
N#CCNC(=O)c1nn2c(C(F)(F)F)cc(-c3ccccc3)nc2c1Br,-3,-5,nt,-1,15,75*
COc1ccc(/C=N/NC(=O)c2cccnc2)cc1O,12,3,-1,0,-3,37*
O=C1OC(NC(=O)c2ccccc2)C(n2cc(CO)nn2)=C1Cl (stereo not given),5,193*,1,3,-8,8
CCCS(=O)(=O)Nc1ccc(Nc2c3ccccc3nc3ccccc23)c(OC)c1,-2,3,-2,0,54*,-5
O=C1CC(C(=O)Nc2ccc(Cl)cc2)n2ncnc2N1 (stereo not given),nt,0,-1,0,0,3
CCOC(=O)c1cnc(/N=C/N(C)C)s1,nt,-2,-1,1,-6,0
CCOc1cc(-c2nc(C)c(C(C)=O)n2O)ccc1OCC(=O)Nc1ccccc1,-3,-4,-1,2,-5,38*
CC(=O)Oc1cc2cccc(OC(C)=O)c(=O)c2c(OC(C)=O)c1OC(C)=O,64*,?,0,0,-5,1
O=C(NC1CCCC1)C(c1ccncc1)N(CC1CCCO1)C(=O)Cn1nnc(-c2cccs2)n1 (stereo not given),3,-2,0,2,-5,32*
COc1ccc(Cc2n[nH]c(=S)n2C)cc1Br,-5,10,-1,0,1,nt
COc1ccc(/C=N/Nc2cc(N3CCCC3)nc(N3CCCC3)n2)cc1,15,nt,-1,-1,23*,-2
Nc1cc(=O)[nH]c(SCC(=O)Nc2cc(S(=O)(=O)N3CCOCC3)ccc2Cl)n1,-7,5,-2,1,-6,-5
CCn1nnc(NC(=O)Cc2ccc(Cl)cc2)n1,nt,-5,-1,-1,7,102*
COc1ccc(C)cc1Nc1nc(-c2c[nH]c3ccccc23)cs1,6,nt,0,0,27*,-4
O=C(Cn1nnc(-c2ccc(CN3CCOCC3)cc2)n1)N(c1ccccc1)c1ccccc1,-1,2,-3,1,-10,13
Cc1cc(/C=N/NC(=O)c2ccc(O)cc2)c(C)n1CC(C)C,-3,?,-1,3,-11,-1
O=C(COC(=O)/C=C/c1ccc(Cl)c(Cl)c1)NC1CCS(=O)(=O)C1 (stereo not given),nt,-3,-1,1,1,64*
O=C(COC(=O)c1cc(S(=O)(=O)N2CCOCC2)ccc1Cl)Nc1ccc2c(c1)OCO2,0,10,-2,-1,0,79*
CNc1nc(N/N=C/c2cc([N+](=O)[O-])ccc2F)nc(Nc2ccccc2)n1,16,-2,0,-1,94*,-1
Cc1ccc(Cl)cc1N1CCN(c2cccc[n+]2C)CC1,7,-3,0,-8,-2,nt
Cc1ccc(N2CCN(CCCN3C(=O)C4CCCN4C3=O)CC2)cc1 (stereo not given),nt,2,0,1,2,52*
Cc1cc(NC(=O)CSc2nnc(-c3cccc(F)c3)n2N)no1,-4,-4,-2,1,-9,-5
SMILES,DYRK1A inh,Rtt109 Vps75,CAL PDZ FP-1,CDK5 inh,dFosB activator,CAL PDZ FP-2
Cc1ccc(COc2ccc3c(c2)OCO3)cc1,2,-11,-1,1,6,40*
CCn1cc(C(=O)N[C@@H](C)C(=O)NCCCO)c(=O)c2cc3c(cc21)OCO3,-1,10,0,1,5,4
COc1ccc(OCCOc2ccc(S(=O)(=O)N3CCCC3)cc2C(N)=O)cc1,nt,-2,-1,0,-11,-6
CC[C@@H](C)[C@H](NC(=O)OC(C)(C)C)c1nnc(S(=O)(=O)Cc2cc(C)ccc2C)o1,3,133*,0,-2,-7,2
CCOC(=O)C1(C)NC(c2cc(OC)c(OC)c(OC)c2)C2C(=O)N(CC)C(=O)C21 (stereo not given),-1,-5,-1,1,0,67*
O=C(Nc1ccccc1Cl)c1cc(S(=O)(=O)N2CCCCC2)ccc1N1CCOCC1,-4,60*,-3,-1,-8,-6
Cc1ccc(/C=C/C(=O)NCc2ccncc2)cc1,-3,-7,-2,-1,4,1
O=C(COc1ccc(/C=C2/NC(=O)NC2=O)cc1)Nc1ccc(F)cc1,-1,5,-2,-3,40*,-1
Cc1ccc(NC(=O)COC(=O)c2ccc3c(c2)OCCO3)cc1,nt,2,1,-1,8,-3
CC1=C(C(N)=O)C(c2ccc(Cl)cc2Cl)n2ncnc2N1 (stereo not given),nt,-2,0,1,-4,38*
COC(=O)c1sccc1NC(=O)c1cccc(Cl)c1,0,-2,-3,1,2,83*
CCCCCCCCCCCCCCCC[n+]1ccccc1,16,75*!,0,3,-148,-1
O=C(Nc1cccc(C(F)(F)F)c1)c1ccc(Cn2cc(Br)cn2)o1,nt,-4,-1,1,-4,76*
CCCCc1cc(=O)oc2c3c(cc(OCC(=O)NCCCO)c12)OC(C)(C)CC3,-1,0,1,-1,-19,-3
CC1CCN(c2ccccc2NC(=O)c2cc([N+](=O)[O-])ccc2N2CCOCC2)CC1,-10,54*,-1,0,-13,-3
O=C(Nc1ccc(Cl)c(-c2nc3ccccc3[nH]2)c1)c1ccc2c(c1)OCO2,2,-2,0,-2,-12,0
O=C(CN1C(=O)COc2ccc(Cl)cc21)NCC1CCCO1 (stereo not given),-10,3,-3,2,-1,35*
